Published values from different studies.
Protocols differ between the studies behind these lines.
Effect on: cell growth or viability

| SMILES | cell line | test | setting | endpoint | result |
| --- | --- | --- | --- | --- | --- |
| N.N.[Cl][Pt][Cl] | CCD-18Co | ATP luminescence |  | GI50 | 1.1 µg/mL |
| N[C@@H](Cc1ccc(N(CCCl)CCCl)cc1)C(=O)O | HepG2 | CCK-8 | 48 h | IC50 | 36.5 µM |
| N.N.[Cl][Pt][Cl] | HEK-293T | XTT | 24 h | IC50 | 64.4 µM |
| COc1cc(OC)c(/C=C/S(=O)(=O)Nc2ccc(OC)c(N)c2)c(OC)c1 | RF1 | trypan blue | 96 h | IC50 | 0.004 µM |
| N.N.[Cl][Pt][Cl] | Huh-7 | MTT | 20 µM | inhibition | 76.4% |
| CC[C@@]1(OC(=O)[C@@H](N)CCCCN)C(=O)OCc2c1cc1n(c2=O)Cc2cc3cc4c(cc3nc2-1)OCO4 | HepG2 | MTT |  | IC50 | 0.035 µM |
| N.N.O=C([O-])C1(C(=O)[O-])CCC1.[Pt+2] | PNT2 | MTT | 96 h | IC50 | 27 µM |
| CC[C@@]1(OC(=O)[C@@H](N)CCSC)C(=O)OCc2c1cc1n(c2=O)Cc2cc3cc4c(cc3nc2-1)OCO4 | HepG2 | MTT |  | IC50 | 0.113 µM |
| CC1=C(O)C(=O)C=C2C1=CC=C1[C@@]2(C)CC[C@@]2(C)[C@@H]3C[C@](C)(C(=O)O)CC[C@]3(C)CC[C@]12C | HepG2 | MTT | 20 µM | inhibition | 92% |
| CC[C@@]1(OC(=O)CN)C(=O)OCc2c1cc1n(c2=O)Cc2cc3cc4c(cc3nc2-1)OCO4 | HepG2 | MTT |  | IC50 | 0.025 µM |
| CCCc1cc(=O)n2nc(NCc3c(F)cc(Cl)cc3F)c(C#N)c2[nH]1 | HCC33 | ATP luminescence | 72 h | IC50 | > 50 µM |
| CCC1(OC(=O)C(C)c2ccc3cc(OC)ccc3c2)C(=O)OCc2c1cc1n(c2=O)Cc2cc3cc4c(cc3nc2-1)OCO4 (stereo not shown) | HepG2 | MTT |  | IC50 | 3.5 µM |
| CCOC(=O)C1=C(N)N(c2ccc(C(=O)OCC)cc2)C(O)=C(C#N)C12C(=O)Nc1ccccc12 (stereo not shown) | HepG2 | MTT | 25 µM, 24 h | viability | 26.3% |
